A selection: hits, their analogues and other compounds. The true share with any hit is near 1.5%.
APJ antag = antagonists of human APJ apelin receptor | P35414 | CHO-K1 APJ beta-arrestin complementation, luminescence | inhibition, % at 20 µM | hit rate 0.32% among 330,000;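 active means inhibition above about 40% at 20 µM, limit read from the data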;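 further: cells challenged with 10 nM apelin-13 agonist together with compound; plate controls were apelin-13 plus DMSO wells for no effect and DMSO wells lacking apelin-13 for full effect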
EBI2 antag = EBI2 (human) antagonism; hit rate 0.81% among 360,000; inhibition, % at 5 µM; EBI2 beta-arrestin recruitment, luminescence, 7a,25-OHC stimulated; in the data active means inhibition above about 38%;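 further: enzyme fragment complementation signal reports receptor beta-arrestin coupling in cells; 0% = agonist plus DMSO wells and 100% = wells without agonist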
CCR6 antag = CCR6 (human) receptor antagonism; CHO-K1 CCR6 PathHunter beta-arrestin, luminescence, CCL20-stimulated; inhibition, % at 20 µM; hit rate 0.49% among 340,000; AID 493098;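 active means compounds whose inhibition of the agonist-driven luminescence signal at 20 µM reaches about 50%, limit read from the data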;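 further: cells stimulated with CCL20 at 14 nM final; plate controls were DMSO with CCL20 for no effect and DMSO without agonist for full effect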
Target sequence (P51684 whole entry, looked up): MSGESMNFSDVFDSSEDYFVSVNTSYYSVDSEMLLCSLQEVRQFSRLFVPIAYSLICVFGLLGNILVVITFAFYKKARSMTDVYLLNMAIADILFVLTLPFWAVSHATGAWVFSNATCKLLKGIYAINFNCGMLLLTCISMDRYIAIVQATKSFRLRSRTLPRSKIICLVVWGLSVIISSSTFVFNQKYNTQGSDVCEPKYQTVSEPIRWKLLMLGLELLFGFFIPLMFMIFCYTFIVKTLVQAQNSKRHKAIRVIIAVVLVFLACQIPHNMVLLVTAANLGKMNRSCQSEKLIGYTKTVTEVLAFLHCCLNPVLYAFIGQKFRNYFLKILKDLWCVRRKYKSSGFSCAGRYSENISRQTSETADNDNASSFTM
CXCR6 inh = blocks human CXCR6 beta-arrestin recruitment; O00574; CHO-K1 PathHunter CXCR6 beta-arrestin, luminescence; inhibition, % at 20 µM; hit rate 0.36% among 360,000; in the data active means inhibition above about 34%, passing the limit was not always enough;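 further: antagonist mode with CXCL16 agonist at 10 nM final; 0% = 10 nM CXCL16 with DMSO and 100% = unstimulated wells without agonist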
Target sequence (O00574 whole entry, looked up): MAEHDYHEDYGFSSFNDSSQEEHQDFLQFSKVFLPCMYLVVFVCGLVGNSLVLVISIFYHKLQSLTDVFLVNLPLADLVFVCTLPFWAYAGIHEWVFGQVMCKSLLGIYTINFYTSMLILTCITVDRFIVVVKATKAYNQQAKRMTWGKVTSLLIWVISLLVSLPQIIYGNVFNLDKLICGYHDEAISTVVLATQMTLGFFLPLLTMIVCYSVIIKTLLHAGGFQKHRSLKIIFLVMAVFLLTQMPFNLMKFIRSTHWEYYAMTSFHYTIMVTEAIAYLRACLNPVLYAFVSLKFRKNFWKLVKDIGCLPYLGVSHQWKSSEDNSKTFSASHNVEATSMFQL
APJ agonist = activates the human apelin receptor APJ. AID 2520. CHO-K1 APJ PathHunter beta-arrestin, luminescence; 0% DMSO wells, 100% apelin. P35414. hit rate 0.11% among 330,000. activation, % at 20 µM;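 active means activation more than six SD over the plate average, tested at 20 µM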;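 further: 0% = DMSO alone and 100% = apelin-13 at 10 nM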
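Material: engineered CHO-K1 APJ arrestin reporter cells; amount: 1000 CHO-K1 reporter cells seeded per well; incubation: compound stimulation 90 min at 25 °C, detection 60 min; signal: luminescent beta-gal fragment complementation, chemiluminescent substrate; read-out basis: APJ agonist activity; controls: DMSO-only wells as negative, 10 nM Apelin-13 as positive control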
EBI2 antag conf = EBI2 (human) antagonism, single concentration confirmation; AID 651997; inhibition, % at 5 µM; shares compounds with EBI2 antag; EBI2 beta-arrestin luminescence, 7a,25-OHC antagonism; hit rate 29% among 2,400;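 active means inhibition of at least 50%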
EBI2 ag = EBI2 agonism counter-screen; shares compounds with EBI2 antag; EBI2-expressing cells, agonist mode, luminescence, 60 min; 0% vehicle, 100% 7α,25-dihydroxycholesterol control; activation, % at 5 µM; 2,400 tested, under 10 active; AID 652000;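 active means activation of at least 50%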
bGal cs = inhibits E. coli beta-galactosidase, counter-screen for EBI2 antagonists. purified beta-galactosidase, luminescent Galacton Star, 15 min. inhibition, % at 5 µM. AID 652176. shares compounds with EBI2 antag. hit rate 1% among 2,400;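 active means replicate-average signal at least 3 plate SD below neutral wells, shown as high inhibition, flagging enzyme-inhibiting false positives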;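 further: 0% = DMSO wells with enzyme and 100% = wells lacking enzyme; higher means stronger loss of beta-gal luminescence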
Numbers without * were called inactive; · = no result shown.

SMILES | APJ antag | EBI2 antag | CCR6 antag | CXCR6 inh | APJ agonist | EBI2 antag conf | EBI2 ag | bGal cs
Cc1cccc2c1-c1sc(C(=O)N3CCCCC3)cc1CO2 | 8 | 78* | 16 | -12 | -3 | 71* | 0 | 4
CC(C)C[C@@H](CN1CCC[C@@H]1CN1C(=S)NC[C@@H]1Cc1ccc(O)cc1)N1C[C@H](Cc2ccc(O)cc2)N(CC2CCCCC2)C1=S | · | 89* | · | 1 | · | 42 | -1 | -11
COc1cc(C(=O)N2CCN(C(=O)COc3ccc4ccccc4c3)CC2)cc(OC)c1OC | 25 | 71* | 3 | -7 | -3 | 50* | 0 | 6
Cc1noc(C)c1S(=O)(=O)N(C)C[C@H]1OCc2cn(nn2)CCCC(=O)N([C@@H](C)CO)C[C@@H]1C | · | -5 | · | -2 | · | · | · | ·
CCCS(=O)(=O)N1CCN(C(=O)COc2ccc(OC)cc2)CC1 | -25 | 62* | -8 | 1 | -2 | 42 | 2 | 11
O=C(NCCC1=CCCCC1)c1cccc2c1C(=O)N(C1CCCCC1)C2 | 6 | 1 | 17 | 7 | -1 | · | · | ·
O=C(Cc1ccccc1)Nc1ccccc1N1CCN(c2ccccc2)CC1 | 19 | 41* | 30 | 24 | 2 | 10 | 0 | 7
COC(=O)c1c(NC(=O)CN2C(=O)c3ccccc3C2=O)sc(Cc2ccc3c(c2)OCO3)c1C | 2 | 63* | -8 | 6 | 0 | 33 | 0 | -12
Cc1ccc(-c2csc(=Nc3cccnc3)n2CCCN2CCCC2=O)cc1C | 20 | 31 | 37 | 18 | -3 | · | · | ·
O=C(O)CCN1C(=O)c2ccccc2Sc2ncccc21 | 8 | -13 | 6 | -1 | -4 | · | · | ·
O=C(CSc1nnc(SCc2ccc(Cl)cc2)s1)N/N=C/c1ccc(Cl)cc1Cl | -12 | 52* | -7 | -10 | -3 | 10 | 1 | 3
CSc1ccc(/C=C/C(=O)N2CCCN(C)CC2)cc1 | -2 | 87* | -6 | -6 | -5 | 57* | -1 | -14
Cc1ccn2c(NC3CCCC3)c(-c3cccs3)nc2c1 | -10 | 7 | 4 | -3 | 0 | · | · | ·
Cc1cc2nc(-c3ccc(SCc4ccccc4C#N)nc3)[nH]c2cc1C | -18 | 50* | 8 | 6 | 4 | 37 | -1 | 9
O=c1[nH]c(C2CCN(S(=O)(=O)/C=C/c3ccccc3)CC2)nc2c1nnn2Cc1ccc(F)cc1 | 9 | 48* | 5 | -3 | -2 | 33 | 0 | 7
O=[N+]([O-])c1ccccc1Nc1ccccc1 | 24 | 5 | 21 | 13 | -4 | · | · | ·
c1ccc(N(c2ccccc2)c2nc(N3CCCC3)nc(-n3ccnc3)n2)cc1 | 27 | 40* | 34 | 9 | -4 | 38 | 3 | 1
O=C(Nc1ccccc1-c1ccccc1)c1ccc(Cl)c([N+](=O)[O-])c1 | 7 | 53* | 22 | -12 | -1 | 38 | 0 | -1
COCc1cc(=O)[nH]c(Nc2nc3ccccc3o2)n1 | 18 | 5 | 0 | 16 | -1 | · | · | ·
COc1ccccc1N1CCN(C(=O)c2cc3cc(Cl)ccc3[nH]2)CC1 | -12 | 89* | -12 | -8 | 2 | 73* | 0 | -10
O=C(COc1ccc(-c2nnc(N3CCCCC3)c3ccccc23)cc1)N1CCCCC1 | 3 | -12 | 14 | -5 | 0 | · | · | ·
O=C(COc1cccnc1[N+](=O)[O-])Nc1ccccc1Sc1ccccc1 | 4 | 48* | 5 | 5 | -2 | 32 | 0 | 7
O=C(NCCc1ccccc1)C1CCC(Cn2c(=O)c3ccccc3n(Cc3cccc(Cl)c3)c2=O)CC1 (stereo not drawn) | 5 | 24 | 11 | 16 | -4 | · | · | ·
CCCCC[C@@H](C)N1C[C@@H](COCc2ccccc2)Oc2cc(N3CC[C@H](O)C3)ccc2S1(=O)=O | · | 53* | · | 3 | · | 18 | -2 | -14
O=C1CCCC2=C1C1(CCCC1)N=C(Nc1nc3ccccc3o1)N2 | · | 23 | · | 6 | · | · | · | ·
SMILES | APJ antag | EBI2 antag | CCR6 antag | CXCR6 inh | APJ agonist | EBI2 antag conf | EBI2 ag | bGal cs
C=C(C)[C@@H]1CC[C@]2(C(=O)O)CC[C@]3(C)[C@H](CC[C@@H]4[C@@]5(C)CC[C@H](O)C(C)(C)[C@@H]5CC[C@]43C)[C@@H]12 | 4 | -3 | -11 | 1 | 3 | · | · | ·
CCOC(=O)C1=CCN(S(=O)(=O)c2ccccc2C)C1c1cccc(Cl)c1 (stereo not drawn) | · | 61* | · | · | · | 44 | -1 | -12
Cc1cc(C)c(S(=O)(=O)N(C2=NCCS2)S(=O)(=O)c2c(C)cc(C)cc2C)c(C)c1 | 6 | 56* | 15 | -1 | -2 | 18 | 0 | -4
CN(CCOc1ccccc1)C(=O)C1CCC(=O)N(CCc2ccc(Cl)cc2)C1 (stereo not drawn) | -11 | 54* | 14 | 1 | 0 | 39 | 1 | -2
CCCCOC(=O)C(C#N)c1nc2ccccc2nc1N1CCN(Cc2ccc3c(c2)OCO3)CC1 (stereo not drawn) | 9 | 46* | 17 | 25 | -7 | 18 | -2 | -3
OC[C@@H]1CN(Cc2ccc(Cl)cc2)C[C@H](n2cnc3c(NC4CC4)ncnc32)O1 | · | 83* | · | -6 | · | 82* | -1 | -16
O=C(c1ccc(Cl)cc1)N1CCN(S(=O)(=O)/C=C/c2ccccc2)CC1 | 0 | 92* | 28 | -6 | -3 | 67* | 3 | 8
O=C(/C=C/c1ccc([N+](=O)[O-])cc1)N1CCN(S(=O)(=O)c2cccs2)CC1 | -34 | 93* | -11 | -1 | 1 | 63* | 1 | 3
O=C1N/C(=N\N=C\c2ccccn2)SC1Cc1cccc(SC(F)F)c1 (stereo not drawn) | -3 | 14 | 47 | 25 | -3 | · | · | ·
O=C1N=C(N2CCCCC2)S/C1=C\c1ccncc1 | 1 | 2 | 2 | -2 | 1 | · | · | ·
CN(C)N=Nc1ccc(-c2cn(Cc3ccccc3)cn2)cc1 | -27 | 45* | -14 | 1 | 0 | 39 | 1 | 0
O=C(N=Nc1c(O)[nH]c2ccc([N+](=O)[O-])cc12)c1ccccc1[N+](=O)[O-] | 16 | 12 | 24 | 5 | -5 | · | · | ·
Cc1ccc(C(O)(COC(=O)C(C)C)COC(=O)C(C)C)c(O)c1 | 5 | 2 | 0 | 7 | -5 | · | · | ·
Cc1cccc(C)c1NC(=O)C1(C)CSCC(=O)N1CC(F)(F)F (stereo not drawn) | · | -2 | · | · | · | · | · | ·
CCOc1ccc(C(C)C)cc1S(=O)(=O)N1CCOCC1 | -9 | 3 | 9 | -3 | -1 | · | · | ·
CCOC(=O)c1c(NC(=O)C2=C(C)NC(=S)NC2c2ccc(F)cc2F)sc(C)c1C (stereo not drawn) | -6 | 86* | -4 | 7 | -3 | 45 | -1 | 7
CC(C)(C)c1nnc(N/N=C/c2ccccc2)n(N)c1=O | 2 | 77* | 12 | -2 | 1 | 48 | 2 | 8
NC(=O)c1ncn([C@@H]2O[C@H](CNCc3ccccc3OCc3ccc(Cl)cc3Cl)[C@@H](O)[C@H]2O)n1 | · | -4 | 5 | 2 | · | · | · | ·
CCOc1ccc(/C=N/NC(=O)Nc2ccccc2)cc1 | 14 | 18 | -12 | 5 | -1 | · | · | ·
COc1ccc(OCCCC(=O)Nc2cccc(C(C)=O)c2)cc1 | 18 | -19 | 15 | 2 | -3 | · | · | ·
COc1ccc2nccc(/C=C/c3ccnc4ccc(OC)cc34)c2c1 | 8 | 38* | 8 | -4 | -3 | -3 | 0 | -9

From PubChem BioAssay
